From ChEMBL document CHEMBL4765345, “Design, synthesis, and biological evaluation of dual targeting inhibitors of histone deacetylase 6/8 and bromodomain BRPF1” (Eur J Med Chem, 2020) come the findings set out here.

One data set deals with Histone deacetylase 1 (Homo sapiens, UniProt Q13547). As to the kind of experiment: Inhibition of recombinant human HDAC1 using Z-(Ac)Lys-AMC as substrate after 90 mins by fluorescence based micro plate assay. The essentials:
(§1)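 Recombinant human HDAC1 or HDAC6 incubated 90 min at 37 °C with 10.5 μM ZMAL (Z-(Ac)Lys-AMC) and increasing inhibitor concentrations, using a homogeneous fluorescence assay. Fluorescence read at Ex 390/Em 460 nm.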

Data set [1] concerns the target T1, Protein deacetylase HDAC6 (Homo sapiens) (UniProt Q9UBN7).
T1 sequence (whole entry): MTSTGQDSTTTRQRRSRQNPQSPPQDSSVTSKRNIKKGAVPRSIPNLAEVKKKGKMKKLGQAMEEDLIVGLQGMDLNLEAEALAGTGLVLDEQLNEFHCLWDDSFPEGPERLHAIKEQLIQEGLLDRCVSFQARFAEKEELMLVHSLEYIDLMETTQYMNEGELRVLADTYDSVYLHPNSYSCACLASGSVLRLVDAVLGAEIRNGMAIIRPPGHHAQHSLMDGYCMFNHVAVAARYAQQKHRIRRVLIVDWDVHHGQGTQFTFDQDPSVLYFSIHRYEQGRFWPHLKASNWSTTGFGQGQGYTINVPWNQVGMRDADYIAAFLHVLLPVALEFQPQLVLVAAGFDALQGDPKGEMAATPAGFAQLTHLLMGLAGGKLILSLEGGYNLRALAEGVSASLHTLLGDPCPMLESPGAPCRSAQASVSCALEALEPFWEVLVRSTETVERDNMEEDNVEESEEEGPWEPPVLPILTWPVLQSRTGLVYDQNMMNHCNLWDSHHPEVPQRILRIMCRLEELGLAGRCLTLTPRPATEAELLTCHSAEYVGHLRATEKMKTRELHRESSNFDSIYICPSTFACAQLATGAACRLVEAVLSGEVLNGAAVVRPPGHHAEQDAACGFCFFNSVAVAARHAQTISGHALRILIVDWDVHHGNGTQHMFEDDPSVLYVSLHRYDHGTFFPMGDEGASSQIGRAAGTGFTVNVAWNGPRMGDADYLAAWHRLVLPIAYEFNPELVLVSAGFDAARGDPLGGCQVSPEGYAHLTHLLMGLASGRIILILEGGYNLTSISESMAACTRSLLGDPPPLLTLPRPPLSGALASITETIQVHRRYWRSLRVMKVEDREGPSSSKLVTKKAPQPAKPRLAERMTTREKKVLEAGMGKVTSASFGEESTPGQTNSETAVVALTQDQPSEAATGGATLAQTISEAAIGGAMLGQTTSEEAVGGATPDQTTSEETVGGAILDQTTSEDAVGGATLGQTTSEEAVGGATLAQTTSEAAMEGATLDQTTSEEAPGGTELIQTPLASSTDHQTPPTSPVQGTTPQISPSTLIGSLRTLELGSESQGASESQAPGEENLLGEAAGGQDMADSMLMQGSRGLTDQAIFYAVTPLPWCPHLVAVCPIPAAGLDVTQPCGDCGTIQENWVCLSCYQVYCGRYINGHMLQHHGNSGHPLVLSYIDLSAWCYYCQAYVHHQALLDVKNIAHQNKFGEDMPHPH
As to the kind of experiment: Inhibition of recombinant human HDAC6 at 1 uM using Z-(Ac)Lys-AMC as substrate after 90 mins by fluorescence based micro plate assay. The essentials:
as §1

Data set [2] concerns HL-60. As to the kind of experiment: Antiproliferative activity against human HL60 assessed as reduction in cell growth at 20 uM by CellTiter-non radioactive cell proliferation assay. Type of data set: functional.
A further data set addresses T2, Histone deacetylase 8 (Homo sapiens, UniProt Q9BY41).
T2 sequence (Q9BY41 whole entry): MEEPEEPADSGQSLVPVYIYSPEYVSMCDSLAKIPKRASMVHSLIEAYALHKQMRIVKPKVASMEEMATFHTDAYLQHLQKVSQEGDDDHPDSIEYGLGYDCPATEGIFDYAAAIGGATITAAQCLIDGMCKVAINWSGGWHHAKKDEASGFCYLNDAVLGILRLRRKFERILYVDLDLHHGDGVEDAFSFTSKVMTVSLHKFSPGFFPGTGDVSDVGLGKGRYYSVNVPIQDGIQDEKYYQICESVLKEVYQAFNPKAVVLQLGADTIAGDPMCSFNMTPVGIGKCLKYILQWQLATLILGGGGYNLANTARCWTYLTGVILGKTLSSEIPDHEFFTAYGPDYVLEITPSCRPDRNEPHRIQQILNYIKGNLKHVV
As to the kind of experiment: Inhibition of human recombinant HDAC8 using H2N-Arg-His-Lys(Ac)-Lys(Ac)-AMC as substrate after 90 mins by fluorescence based micro plate assay.

In data set [3] the test system is HL-60. As to the kind of experiment: Antiproliferative activity against human HL60 assessed as reduction in cell growth at 4 uM by CellTiter-non radioactive cell proliferation assay. Type of data set: functional. The essentials: (§2)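 HL60 cells plated at 5000 per well and given inhibitor or DMSO vehicle immediately. Compounds diluted from 200x DMSO stocks; three replicates per concentration. Growth read by CellTiter 96 Aqueous (MTS) assay. GI50 is the concentration cutting metabolically active cells by 50% versus DMSO control, taken from absorbance against log concentration.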

A further data set concerns the target T3, Peregrin (Homo sapiens, UniProt P55201).
T3 sequence (P55201 whole entry): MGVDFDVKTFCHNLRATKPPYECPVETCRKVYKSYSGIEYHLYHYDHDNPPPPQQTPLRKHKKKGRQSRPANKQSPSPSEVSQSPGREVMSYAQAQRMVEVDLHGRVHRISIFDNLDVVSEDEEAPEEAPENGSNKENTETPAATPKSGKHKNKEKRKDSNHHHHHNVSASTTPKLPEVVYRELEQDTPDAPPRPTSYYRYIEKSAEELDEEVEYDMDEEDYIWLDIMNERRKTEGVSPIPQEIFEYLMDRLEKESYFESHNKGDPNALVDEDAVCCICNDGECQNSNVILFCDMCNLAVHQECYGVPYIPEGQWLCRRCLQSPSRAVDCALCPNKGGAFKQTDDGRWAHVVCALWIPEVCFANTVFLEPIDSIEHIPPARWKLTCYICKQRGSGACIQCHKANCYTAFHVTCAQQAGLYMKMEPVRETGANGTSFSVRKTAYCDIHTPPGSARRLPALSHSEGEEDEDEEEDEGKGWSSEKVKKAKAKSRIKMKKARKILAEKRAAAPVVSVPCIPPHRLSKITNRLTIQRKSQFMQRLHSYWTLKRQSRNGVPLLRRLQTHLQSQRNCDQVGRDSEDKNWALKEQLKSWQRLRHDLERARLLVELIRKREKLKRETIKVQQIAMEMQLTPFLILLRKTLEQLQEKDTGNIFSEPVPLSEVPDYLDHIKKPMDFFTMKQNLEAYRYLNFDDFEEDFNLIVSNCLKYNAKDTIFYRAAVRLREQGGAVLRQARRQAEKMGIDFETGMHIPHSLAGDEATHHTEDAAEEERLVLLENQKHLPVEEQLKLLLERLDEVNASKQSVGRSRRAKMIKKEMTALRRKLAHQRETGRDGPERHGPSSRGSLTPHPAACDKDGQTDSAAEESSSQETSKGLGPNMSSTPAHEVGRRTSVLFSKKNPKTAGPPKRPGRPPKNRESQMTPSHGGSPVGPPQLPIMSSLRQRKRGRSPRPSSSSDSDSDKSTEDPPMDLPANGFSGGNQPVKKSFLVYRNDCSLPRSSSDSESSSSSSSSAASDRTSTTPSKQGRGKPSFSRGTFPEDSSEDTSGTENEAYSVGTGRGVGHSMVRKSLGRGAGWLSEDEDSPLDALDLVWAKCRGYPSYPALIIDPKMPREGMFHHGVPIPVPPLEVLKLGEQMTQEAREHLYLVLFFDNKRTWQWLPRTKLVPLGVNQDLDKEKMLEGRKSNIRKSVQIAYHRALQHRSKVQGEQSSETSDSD
As to the kind of experiment: Binding affinity to BRPF1 (unknown origin) by Isothermal titration calorimetry. The settings on record: read-out: Kd. In short, it runs like this:
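Isothermal titration calorimetry with recombinant BRPF1 (200–400 μM) in the injection syringe titrated into ligand (20–40 μM) in the sample cell. Kd was fitted from the titrations and reported with its P99 interval.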

In data set [4] the test system is HL-60. As to the kind of experiment: Antiproliferative activity against human HL60 assessed as reduction in cell growth at 100 uM by CellTiter-non radioactive cell proliferation assay. The format is functional.
The nature of data set [5]: Cytotoxicity against human HEK293 assessed as reduction in cell viability incubated for 24 hrs by AlamarBlue assay. Type of data set: cell-based. The settings on record: HEK293 cells, read-out: INH. In short, it runs like this: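 HEK293 cells were grown at 37 °C under 5% CO2 in DMEM with 10% FCS and 5 mM glutamine and seeded at 1.5 x 10³ cells per well. Compound at 50 μM was added at once. After 24 h AlamarBlue was added for another 21 h, and fluorescence was read at Ex 560/Em 590 nm. Triplicates over three independent experiments.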
A general note: Alamar Blue is a resazurin reagent that responds to reducing activity.

In data set [6] the target is T1, Protein deacetylase HDAC6 (Homo sapiens). As to the kind of experiment: Inhibition of recombinant human HDAC6 at 10 uM using Z-(Ac)Lys-AMC as substrate after 90 mins by fluorescence based micro plate assay. In short, it runs like this:
as §1

Data set [7] concerns THP-1. As to the kind of experiment: Antiproliferative activity against human THP-1 assessed as reduction in cell growth at 20 uM by CellTiter-non radioactive cell proliferation assay. The format is functional.
The test system of data set [8] is THP-1. As to the kind of experiment: Antiproliferative activity against human THP-1 assessed as reduction in cell growth at 1 uM by CellTiter-non radioactive cell proliferation assay. Type of data set: functional.
Data set [9] deals with HL-60. As to the kind of experiment: Antiproliferative activity against human HL60 assessed as reduction in cell growth at 50 uM by CellTiter-non radioactive cell proliferation assay. Type of data set: functional. The essentials:
as §2

For data set [10], the system named is THP-1. As to the kind of experiment: Antiproliferative activity against human THP-1 assessed as reduction in cell growth at 100 uM by CellTiter-non radioactive cell proliferation assay. Type of data set: functional.
The subject of data set [11] is HL-60. As to the kind of experiment: Antiproliferative activity against human HL60 assessed as reduction in cell growth at 1 uM by CellTiter-non radioactive cell proliferation assay. Type of data set: functional.
Data set [12] has as its target T4, Protein deacetylase HDAC6 (Homo sapiens, UniProt Q9UBN7).
T4 sequence (Q9UBN7 whole entry): T1 sequence (whole entry)
As to the kind of experiment: Inhibition of recombinant human HDAC6 using Z-(Ac)Lys-AMC as substrate after 90 mins by fluorescence based micro plate assay. In short, it runs like this:
as §1

Sequence of Histone deacetylase 1 (Q13547 whole entry): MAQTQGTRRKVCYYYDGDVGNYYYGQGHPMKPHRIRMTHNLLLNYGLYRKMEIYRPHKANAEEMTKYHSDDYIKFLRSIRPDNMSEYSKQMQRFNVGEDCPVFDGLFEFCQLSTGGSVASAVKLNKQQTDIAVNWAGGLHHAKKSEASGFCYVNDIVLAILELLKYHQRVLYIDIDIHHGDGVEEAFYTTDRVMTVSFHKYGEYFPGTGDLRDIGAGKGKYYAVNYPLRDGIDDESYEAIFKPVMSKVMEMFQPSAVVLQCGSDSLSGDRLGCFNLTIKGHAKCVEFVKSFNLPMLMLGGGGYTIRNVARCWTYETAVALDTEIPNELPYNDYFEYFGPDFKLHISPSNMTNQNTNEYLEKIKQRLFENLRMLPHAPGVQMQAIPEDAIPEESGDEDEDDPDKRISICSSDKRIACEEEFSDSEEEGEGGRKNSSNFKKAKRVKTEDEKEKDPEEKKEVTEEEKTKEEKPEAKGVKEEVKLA

For the compound `COc1ccc(C(=O)NO)cc1NCc1ccc(OCCCCC(=O)Nc2ccc3c(c2)cc(C)c(=O)n3C)cc1`, the values for the half-inhibitory concentration (IC50) at Histone deacetylase 1 and on Histone deacetylase 8 were 5.2 µM and 0.956 µM, respectively. Moreover, the results for the inhibition in data set [1] and in [6] were 50% and 68%, respectively. The inhibition at 20 µM with HL-60 [2] and in the data set on THP-1 [7] was 0% in each case. The inhibition (commonly the relative decrease from the control value, in per cent) at 4 µM with HL-60 [3] worked out at 0%. Also, the Kd – broadly, the constant that tells how readily two partners part at equilibrium – on Peregrin is 4.08 µM. For the same compound, the inhibition at 100 µM with HL-60 [4] worked out at 0%. Further, the cytotoxicity at 24 h in data set [5] was found to be 15%.

For `Cc1cc2cc(NC(=O)c3ccc(S(=O)(=O)Nc4ccc5c(c4)cc(C)c(=O)n5C)cc3)ccc2n(C)c1=O`, the inhibition at 1 µM came out at 0% with THP-1 [8] and 20% in the data set on HL-60 [11]. Further, in the data set with HL-60 [9], the inhibition at 50 µM worked out at 48%. In addition, the inhibition at 20 µM in the data set with HL-60 [2] is 55%; in the data set with THP-1 [7], 84%. In the data set with THP-1 [10], the inhibition at 100 µM amounted to 73%.

Take `Cc1cc2cc(NS(=O)(=O)c3ccc(C(=O)NO)cc3)ccc2n(C)c1=O`: the IC50 (as a rule, the concentration that gives 50% inhibition) on Histone deacetylase 1 was 0.797 µM; on Histone deacetylase 8, 0.908 µM; in data set [12], 0.344 µM. For the same compound, the values for the inhibition at 1 µM in the data set on THP-1 [8] and in the data set on HL-60 [11] were 0% and 3%, respectively. For the same compound, in the data set with HL-60 [2], the inhibition at 20 µM turned out to be 6%. In addition, the results for the inhibition at 100 µM in the data set on THP-1 [10] and with HL-60 [4] were 78% and 34%, respectively. Further, the dissociation constant (Kd) at Peregrin amounted to 0.175 µM.
